The text below walks through data of ChEMBL document CHEMBL3580599, “Synthesis and Biological Evaluation of Novel Homoisoflavonoids for Retinal Neovascularization” (J Med Chem, 2015).

The nature of series [1]: Growth inhibition of human HUVEC cells assessed as reduction in cell number after 48 hrs by alamarBlue based fluorescence assay. A digest of the protocol:
(§1)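 Cells (2,500 per well in growth medium) were allowed 24 h, then exposed 48 h to compound over 0.5 nM–500 μM. alamarBlue was added and fluorescence read 4 h later (ex 560/em 590 nm). Dose-response curves were fitted relative to DMSO control; compounds not reducing cell number ≥50% at the top concentration were reported as GI50 >100 μM.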
(Resazurin is reduced to fluorescent resorufin, in cell work by metabolically active cells.)

A short description of series [2]: Growth inhibition of human HREC cells assessed as reduction in cell number after 48 hrs by alamarBlue based fluorescence assay. The class given is functional. A digest of the protocol: as §1
A short description of series [3]: Growth inhibition of human 92-1 cells assessed as reduction in cell number after 48 hrs by alamarBlue based fluorescence assay. The format is functional. The method, boiled down:
as §1

For the next series, the system named is Y79. Description: Growth inhibition of human Y79 cells assessed as reduction in cell number after 48 hrs by alamarBlue based fluorescence assay. The class given is functional. To be noted: Y79, 48 h. A digest of the protocol:
as §1

Regarding `COc1ccc(CC2COc3cc(OC)c(O)c(O)c3C2=O)cc1O` (stereo not drawn), the GI50 at 48 h in series [1] worked out at 18 µM. Besides, the concentration for 50% growth inhibition (GI50) in series [2] is 45 µM; in series [3], 10 µM; in the series on Y79 it was > 100 µM.
`CC[C@H](C)[C@H](NC(=O)OC(C)(C)C)C(=O)Oc1cc(CC2COc3cc(OC)c(OC)c(OC)c3C2=O)ccc1OC` (stereo partly drawn): the GI50 at 48 h in series [1] is > 100 µM. The GI50 in series [2] was 3.1 µM; in series [3], > 100 µM; in the series with Y79, 24 µM.
As to `COc1ccc(CC2COc3cc(OC)c(OC)c(OC)c3C2=O)cc1OC(=O)CCc1ccccc1` (stereo not drawn), the GI50 at 48 h in series [1] stood at 38 µM. The GI50 is 0.22 µM in series [2], > 100 µM in series [3] and > 100 µM in the series with Y79.
With `COc1ccc(CC2COc3cc(OC)c(OC)c(OC)c3C2=O)cc1NC(=O)[C@H](Cc1ccc(OCc2ccccc2)cc1)NC(=O)OC(C)(C)C` (stereo partly drawn), in series [1], the concentration for 50% growth inhibition (GI50) at 48 h was > 100 µM. The GI50 in series [2] was > 100 µM; in series [3] it was > 100 µM; with Y79, 0.39 µM.
Turning to `COc1ccc(CC2COc3cc(O)c(OC)c(OC)c3C2=O)cc1O` (stereo not drawn), in series [1], the GI50 at 48 h was > 100 µM. For the same molecule, the GI50 (in series [2]; in series [3]; with Y79) was > 100 µM throughout.
As for `COc1ccc(/C=C2\COc3cc(OC)c(OC)c(OC)c3C2=O)cc1[N+](=O)[O-]`, the 50% growth inhibitory concentration (GI50) at 48 h in series [1] amounted to 15 µM. In addition, the 50% growth inhibitory concentration (GI50) in series [2] amounted to 4.8 µM; in series [3], 12 µM; in the series on Y79, 2.2 µM.
`COc1ccc(CC2COc3cc(OC)c(OC)c(OC)c3C2=O)cc1C(=O)O` (stereo not drawn): in series [1], the GI50 at 48 h came to 92 µM. The GI50 (in series [2]; in series [3]; in the series on Y79) was > 100 µM throughout.
As to `COc1cc(/C=C2\COc3cc(OC)c(OC)c(OC)c3C2=O)ccc1O`, the GI50 at 48 h in series [1] was found to be 6.2 µM. The GI50 in series [2] was found to be 3.3 µM; in series [3], 26 µM; with Y79 it was 5.2 µM.
On the same counts, the results for `COc1cc2c(c(OC)c1OC)C(=O)/C(=C/c1ccc(OCc3ccccc3)c(OCc3ccccc3)c1)CO2` are 43 µM, 72 µM, > 100 µM and 32 µM.
`COc1cc(OC)c2c(c1)OCC(Cc1ccc(OC)c(O)c1)C2=O` (stereo not drawn): the GI50 at 48 h in series [1] was found to be 2.5 µM. For the same molecule, the GI50 in series [2] was 1.6 µM; in series [3], > 100 µM; with Y79 it was 4.2 µM.
On the same counts, the results for `COc1ccc(/C=C2\COc3cc(OC)c(OC)c(OC)c3C2=O)cc1O` are 5.6 µM, 46 µM, 0.22 µM and 44 µM.
Taken in the same sequence, the figures for `COC(=O)c1cc(CC2COc3cc(OC)c(OC)c(OC)c3C2=O)ccc1OC` (stereo not drawn) were 17 µM, 18 µM, > 100 µM and 40 µM.
In the case of `COc1cc2c(c(OC)c1OC)C(=O)C(Cc1ccccc1)CO2` (stereo not drawn), the concentration for 50% growth inhibition (GI50) at 48 h in series [1] was > 100 µM. Also, the GI50 (in series [2]; in series [3]; in the series with Y79) was > 100 µM each time.
Consider `COc1ccc(CC2COc3cc(OC)c(OC)c(OC)c3C2=O)cc1OC(=O)[C@H](CCc1ccccc1)NC(=O)OC(C)(C)C` (stereo partly drawn), for which the GI50 at 48 h in series [1] was > 100 µM. Moreover, the figures for the GI50 (in series [2]; in series [3]; in the series on Y79) were 0.17 µM, > 100 µM and > 100 µM, respectively.
For the molecule `C=CCOc1ccc(C[C@H](NC(=O)OC(C)(C)C)C(=O)Nc2cc(CC3COc4cc(OC)c(OC)c(OC)c4C3=O)ccc2OC)cc1` (stereo partly drawn), the GI50 at 48 h in series [1] was determined as 4.5 µM. The GI50 in series [2] is 13 µM; in series [3], 1.9 µM; in the series on Y79, 2.5 µM.
For the molecule `COc1ccc(/C=C2\COc3cc(OC)c(OC)c(OC)c3C2=O)cc1F`, the GI50 at 48 h in series [1] amounted to 7.6 µM. In addition, the GI50 is 2.8 µM in series [2], 7 µM in series [3] and 9.8 µM in the series on Y79.
As for `COc1cc(OC)c2c(c1)OC/C(=C\c1ccc(OC)c(O)c1)C2=O`, the GI50 at 48 h in series [1] was found to be 15 µM. Besides, the GI50 is 42 µM in series [2], > 100 µM in series [3] and 14 µM in the series with Y79.

A word on the GI50: it is the concentration that inhibits growth by half.
